This experiment concerns the target Protein-S-isoprenylcysteine O-methyltransferase (Homo sapiens, UniProt O60725). As to the kind of experiment: Inhibition of ICMT expressed in Sf9 cells. In short, it runs like this:
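Sf9 membranes carrying ICMT added to start reactions with biotin-S-farnesyl L-cysteine and [3H]AdoMet in 100 mM Hepes pH 7.4, 5 mM MgCl2; 37 °C, 20 min; stopped with 10% Tween 20. [3H]methyl on substrate captured on streptavidin beads overnight at 4 °C, washed in phosphate-buffered NaCl, scintillation counted.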
Protein-S-isoprenylcysteine O-methyltransferase, sequence (O60725 whole entry): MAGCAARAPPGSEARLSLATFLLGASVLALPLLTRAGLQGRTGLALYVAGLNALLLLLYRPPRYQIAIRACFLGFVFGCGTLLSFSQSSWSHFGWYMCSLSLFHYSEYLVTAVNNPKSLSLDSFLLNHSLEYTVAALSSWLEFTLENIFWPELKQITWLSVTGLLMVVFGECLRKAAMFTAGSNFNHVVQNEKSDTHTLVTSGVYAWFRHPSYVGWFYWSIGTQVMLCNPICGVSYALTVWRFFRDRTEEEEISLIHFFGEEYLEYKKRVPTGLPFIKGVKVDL
The term IC50 denotes the concentration at which inhibition is half-maximal. The low end stands for greater potency, the high end for weaker potency. `NC(=O)Cc1cn(Cc2cccc(C(F)(F)F)c2)c2ccc(-c3cccc(F)c3)cc12` had an IC50 of 5.75 µM. Consider `NC(=O)Cc1cn(CC2CC2)c2ccc(-c3ccc(Oc4ccccc4)cc3)cc12`, for which half-maximal inhibition (IC50) was put at 100 µM. For `NC(=O)Cc1cn(Cc2ccccc2)c2ccc(-c3ccc(F)c(Cl)c3)cc12`, the IC50 is 10.5 µM. With `CCCCCCCCn1cc(CC(N)=O)c2cc(-c3ccc(F)c(Cl)c3)ccc21`, the midpoint of inhibition, the IC50, lay at 7.08 µM. Regarding `NC(=O)Cc1cn(Cc2ccc3ccccc3c2)c2ccc(-c3ccc(Oc4ccccc4)cc3)cc12`, the midpoint of inhibition, the IC50, lay at 100 µM. The figure for `Cc1cccc(-c2ccc3c(c2)c(CC(N)=O)cn3Cc2ccc3ccccc3c2)c1` is 17.4 µM; for `CCOc1cccc(-c2ccc3[nH]cc(CC(N)=O)c3c2)c1` it is 100 µM; for `NC(=O)Cc1cn(CC2CC2)c2ccc(-c3cccc(F)c3)cc12` it is 14.8 µM. As to `Cc1cccc(-c2ccc3c(c2)c(CC(N)=O)cn3CC(C)C)c1`, the IC50 is 15.8 µM. The figure for `CC(C)(C)c1ccc(Cn2cc(CC(N)=O)c3cc(-c4cccc(F)c4)ccc32)cc1` is 5.01 µM. To `NC(=O)Cc1cn(Cc2cccc(C(F)(F)F)c2)c2ccc(-c3ccc(Oc4ccccc4)cc3)cc12` belongs 100 µM; to `Cc1cccc(-c2ccc3[nH]cc(CC(N)=O)c3c2)c1`, 100 µM; to `CCCCCCn1cc(CC(N)=O)c2cc(-c3cccc(F)c3)ccc21`, 12.9 µM.

`NC(=O)Cc1cn(Cc2cccc(C(F)(F)F)c2)c2ccc(-c3ccc(F)c(Cl)c3)cc12` gave an IC50 of 6.17 µM. In the case of `Cc1cccc(-c2ccc3c(c2)c(CC(N)=O)cn3Cc2ccccc2)c1`, the midpoint of inhibition, the IC50, lay at 6.46 µM.

`CCCCCCCCn1cc(CC(N)=O)c2cc(-c3cccc(F)c3)ccc21`: the IC50 was 2.4 µM. The figure for `COc1ccccc1-c1ccc2c(c1)c(CC(N)=O)cn2Cc1cccc(C(F)(F)F)c1` is 6.17 µM; for `CCCCCCCCn1cc(CC(N)=O)c2cc(-c3cccc(OCC)c3)ccc21` it is 2.19 µM; for `NC(=O)Cc1c[nH]c2ccc(-c3ccc(F)c(Cl)c3)cc12` it is 100 µM. To `CCCCCCCCn1cc(CC(N)=O)c2cc(-c3cc(C(F)(F)F)cc(C(F)(F)F)c3)ccc21` belongs 37.2 µM; to `NC(=O)Cc1cn(CCCOc2ccccc2)c2ccc(-c3ccc(Oc4ccccc4)cc3)cc12`, 100 µM; to `CCOc1cccc(-c2ccc3c(c2)c(CC(N)=O)cn3CC2CC2)c1`, 6.46 µM. In the case of `COc1ccccc1-c1ccc2c(c1)c(CC(N)=O)cn2CCCOc1ccccc1`, it took 100 µM to reach half-maximal inhibition (IC50). To `COc1ccccc1-c1ccc2c(c1)c(CC(N)=O)cn2CC(C)C` belongs 21.9 µM. As for `NC(=O)Cc1cn(CCCOc2ccccc2)c2ccc(-c3cccc(F)c3)cc12`, it took 100 µM to reach half-maximal inhibition (IC50). The figure for `Cc1ccc(-c2ccc3c(c2)c(CC(N)=O)cn3CC(C)C)cc1` is 9.77 µM; for `COc1ccccc1-c1ccc2c(c1)c(CC(N)=O)cn2CC1CC1` it is 16.2 µM; for `NC(=O)Cc1c[nH]c2ccc(-c3cccc(F)c3)cc12` it is 39.8 µM. To `Cc1cccc(-c2ccc3c(c2)c(CC(N)=O)cn3Cc2cccc(C(F)(F)F)c2)c1` belongs 7.94 µM. `CCCCCCn1cc(CC(N)=O)c2cc(-c3ccc(C)cc3)ccc21` had an IC50 of 7.41 µM.

As to `COc1ccccc1-c1ccc2[nH]cc(CC(N)=O)c2c1`, the half-maximal inhibitory concentration (IC50) was 100 µM.

With `NC(=O)Cc1cn(CCCOc2ccccc2)c2ccc(-c3cc(C(F)(F)F)cc(C(F)(F)F)c3)cc12`, the IC50 is 100 µM. Regarding `Cc1ccc(-c2ccc3c(c2)c(CC(N)=O)cn3Cc2ccc3ccccc3c2)cc1`, half-maximal inhibition (IC50) required 19.5 µM.

For `CCCCCCn1cc(CC(N)=O)c2cc(-c3ccc(Oc4ccccc4)cc3)ccc21`, the half-maximal inhibitory concentration (IC50) is 100 µM.

`CCCCCCn1cc(CC(N)=O)c2cc(-c3ccc(F)c(Cl)c3)ccc21`: the IC50 is 9.33 µM. To `CCOc1cccc(-c2ccc3c(c2)c(CC(N)=O)cn3Cc2cccc(C(F)(F)F)c2)c1` belongs 4.9 µM.

For `CCOc1cccc(-c2ccc3c(c2)c(CC(N)=O)cn3Cc2ccc(C(C)(C)C)cc2)c1`, the IC50 was 12.6 µM.

`COc1ccccc1-c1ccc2c(c1)c(CC(N)=O)cn2Cc1ccccc1` gave an IC50 of 13.2 µM. The figure for `NC(=O)Cc1cn(Cc2ccc3ccccc3c2)c2ccc(-c3cc(C(F)(F)F)cc(C(F)(F)F)c3)cc12` is 100 µM. The figure for `CC(C)(C)c1ccc(Cn2cc(CC(N)=O)c3cc(-c4cc(C(F)(F)F)cc(C(F)(F)F)c4)ccc32)cc1` is 29.5 µM; for `Cc1cccc(-c2ccc3c(c2)c(CC(N)=O)cn3CCCOc2ccccc2)c1` it is 100 µM. `NC(=O)Cc1cn(Cc2ccccc2)c2ccc(-c3cccc(F)c3)cc12` gave an IC50 of 10.7 µM. To `Cc1ccc(-c2ccc3[nH]cc(CC(N)=O)c3c2)cc1` belongs 100 µM. The figure for `CCCCCCn1cc(CC(N)=O)c2cc(-c3cccc(C)c3)ccc21` is 7.41 µM; for `CCCCCCCCn1cc(CC(N)=O)c2cc(-c3ccc(C)cc3)ccc21` it is 10.7 µM; for `CCCCCCn1cc(CC(N)=O)c2cc(-c3ccccc3OC)ccc21` it is 8.13 µM. Consider `Cc1cccc(-c2ccc3c(c2)c(CC(N)=O)cn3CC2CC2)c1`, for which the IC50 was 9.12 µM. As to `NC(=O)Cc1cn(Cc2cccc(C(F)(F)F)c2)c2ccc(-c3cc(C(F)(F)F)cc(C(F)(F)F)c3)cc12`, the IC50 was 100 µM. In turn, `CC(C)Cn1cc(CC(N)=O)c2cc(-c3cc(C(F)(F)F)cc(C(F)(F)F)c3)ccc21` showed an IC50 of 25.7 µM. `CCOc1cccc(-c2ccc3c(c2)c(CC(N)=O)cn3Cc2ccc3ccccc3c2)c1` gave an IC50 of 8.32 µM. Compound `NC(=O)Cc1cn(CC2CC2)c2ccc(-c3cc(C(F)(F)F)cc(C(F)(F)F)c3)cc12` had an IC50 of 100 µM. The figure for `Cc1ccc(-c2ccc3c(c2)c(CC(N)=O)cn3Cc2cccc(C(F)(F)F)c2)cc1` is 6.46 µM; for `NC(=O)Cc1c[nH]c2ccc(-c3cc(C(F)(F)F)cc(C(F)(F)F)c3)cc12` it is 100 µM; for `CCCCCCCCn1cc(CC(N)=O)c2cc(-c3ccccc3OC)ccc21` it is 6.03 µM. `NC(=O)Cc1cn(CC2CC2)c2ccc(-c3ccc(F)c(Cl)c3)cc12` gave an IC50 of 5.75 µM. The figure for `CC(C)(C)c1ccc(Cn2cc(CC(N)=O)c3cc(-c4ccc(F)c(Cl)c4)ccc32)cc1` is 7.59 µM.

Regarding `CCOc1cccc(-c2ccc3c(c2)c(CC(N)=O)cn3CC(C)C)c1`, the IC50 was 6.17 µM. To `CCCCCCn1cc(CC(N)=O)c2cc(-c3cccc(OCC)c3)ccc21` belongs 6.61 µM; to `CC(C)Cn1cc(CC(N)=O)c2cc(-c3cccc(F)c3)ccc21`, 3.72 µM; to `CC(C)Cn1cc(CC(N)=O)c2cc(-c3ccc(F)c(Cl)c3)ccc21`, 9.12 µM.

The values above are taken from ChEMBL document CHEMBL1139053, “Quantitative structure-activity relationship (QSAR) of indoloacetamides as inhibitors of human isoprenylcysteine carboxyl methyltransferase” (Bioorg Med Chem Lett, 2007).
